Data set [1] is filed under the species Rattus norvegicus. The experiment in a line: (§1) Displacement of [35S]TBPS from GABAA receptor in Sprague-Dawley rat cortex membrane. The class given is cell membranes.
Data set [2] in a line: as §1. The class given is cell membranes.
The test system of data set [3] is Mus musculus. The experiment in a line: Induction of loss of righting reflex in non-Swiss Albino mouse at 50 mg/kg, ip after 40 mins. The class given is functional, organism-based. Also noted: dose 50 mg/kg. In a few lines:
(§2)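 Male NSA mice were dosed at 50 mg/kg ip or po in PEG 400 and then placed on their backs. Animals staying on their backs for more than 1 min were scored as having lost the righting reflex.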

The subject of data set [4] is Mus musculus. Description: Anticonvulsant activity against pentylenetetrazole-induced seizures in non-Swiss Albino mouse at 50 mg/kg, ip. The class given is functional, organism-based. Set-up: dose 50 mg/kg.
Data set [5] addresses GABA-A receptor; alpha-1/beta-2/gamma-2 (Homo sapiens) (UniProt P14867+P47870+P18507). The experiment in a line: Activity at human GABAA alpha-1-beta-2-gamma-2L expressed in Xenopus oocytes assessed as potentiation of GABA currents in absence of GABA at 10 uM. The class given is cell-based. Conditions: Oocyte.
Data set [6] has as its system Mus musculus. Description: Anxiolytic activity in non-Swiss Albino mouse assessed as reduction of time spent in dark at 3 mg/kg, po. Type of data set: functional, organism-based. Set-up: dose 3 mg/kg. In a few lines:
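Male NSA mice (25-30 g) were dosed po 30 min before a 3 min session in a light-dark box: a black compartment lit with red light and an illuminated white compartment, joined by a floor-level hole. Time spent in each compartment was recorded. Vehicle was 3:1 PEG 400/5% dextrose in water.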

The nature of data set [7]: Therapeutic index, ratio of light-dark MED to TD50 by rotarod test in non-Swiss Albino mouse at 3 mg/kg, po. The class given is organism-based. Also noted: dose 3 mg/kg, route oral. Conditions: in vivo, read-out: TI. Put shortly: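 The index was calculated as […]. Both were measured in male NSA mice given oral doses. TD50 was derived by the Litchfield-Wilcoxon method, and light-dark time was recorded over a 3 min session 30 min after dosing.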
In general terms: Falling from the rotarod earlier than controls is read as motor impairment.

In data set [8] the test system is Mus musculus. The experiment in a line: CNS toxicity by rotarod test in non-Swiss Albino mouse at 3 mg/kg, po. Also noted: dose 3 mg/kg, route oral. Type of data set: organism-based. Conditions: in vivo. Put shortly:
(§3)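 Mice were dosed orally and scored on the rotarod for CNS depressant potential. TD50, the dose causing behavioral toxicity in half the animals, was calculated from each dose-response function by the Litchfield-Wilcoxon method.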

The species named for data set [9] is Rattus norvegicus. The experiment in a line: Displacement of [3H]flunitrazepam from BZ-site of GABAA receptor in Sprague-Dawley rat cortex membrane. Type of data set: cell membranes. Put shortly: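 P2 membrane pellet (sucrose homogenate spun 1000g then 9000g), resuspended in 50 mM Na/K phosphate pH 7.4 with 200 mM NaCl. Incubated with 0.2 nM [3H]flunitrazepam, 1 µM GABA and test drug in DMSO (≤1%) for 90 min at 25 °C. Nonspecific binding defined with 1 µM clonazepam. Filtration, scintillation counting; nonlinear regression fit.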
(In general: In a radioligand displacement assay an active substance lowers the binding of a labelled ligand.)

Data set [10] is filed under the species Rattus norvegicus. The experiment in a line: Enhancement of [3H]muscimol binding to BZ-site of GABAA receptor in Sprague-Dawley rat cortex membrane. Type of data set: cell membranes.
Data set [11] is described as follows: Enhancement of [3H]flunitrazepam binding to BZ-site of GABAA receptor in Sprague-Dawley rat cortex membrane. Type of data set: cell membranes. In a few lines:
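Conditions and membrane preparation match the TBPS assay, except that GABA was 1 µM. Sites were labelled with 0.2 nM [3H]flunitrazepam, and nonspecific binding was defined with 1 µM clonazepam.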

Data set [12] relates to Mus musculus. The experiment in a line: Induction of loss of righting reflex in non-Swiss Albino mouse at 50 mg/kg, po. Also noted: dose 50 mg/kg. The class given is functional, organism-based. In a few lines: as §2
Data set [13] relates to Mus musculus. The experiment in a line: Suppression of locomotor activity in non-Swiss Albino mouse at 50 mg/kg, po. The class given is functional, organism-based. Set-up: dose 50 mg/kg. Put shortly:
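Male NSA mice, either nonhabituated or habituated (30 min in the chamber on 3 consecutive days), were given compound in PEG 400 or vehicle and immediately placed in an activity chamber. Horizontal beam breaks were recorded every 5 min, over 1 h for habituated mice. Activity was taken as total distance traveled (cm), with testing between 9 a.m. and 2 p.m.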

The test system of data set [14] is Mus musculus. The experiment in a line: CNS toxicity by rotarod test in non-Swiss Albino mouse at 50 mg/kg, po. The class given is organism-based. Also noted: dose 50 mg/kg, route oral. As to conditions: in vivo. In a few lines: as §3

24 molecules from ChEMBL document CHEMBL1145429, “Enaminone amides as novel orally active GABAA receptor modulators” (J Med Chem, 2007) can be followed below.

SMILES strings stand for the structures. The source made the active and inactive calls. The rule behind the calls is not given here.

`CCOC(=O)/C(=C\Nc1ccc(F)cc1)C(=O)c1ccccc1Cl` displayed an Imax in the data set filed under Rattus norvegicus [1] of 93%. For the same molecule, in data set [2], the IC50 was determined as 300 nM.

As for `CCOC(=O)/C(=C\Nc1ccc(F)cc1)C(=O)c1ccc(Cl)cc1`, in the data set filed under Rattus norvegicus [1], the Imax was found to be 100%. Besides, the IC50 in data set [2] came to 490 nM.

On to `CCC(C)NC(=O)/C(=C\Nc1ccc(Cl)cc1)C(=O)c1ccccc1Cl` (stereo unspecified), for which the outcome in the data set with Mus musculus [3] was Active. Further, in the data set on Mus musculus [4], the outcome was inactive. Also, the Imax in the data set filed under Rattus norvegicus [1] was determined as 86%. Further, in [2], the IC50 was 20 nM.

The molecule `CCOC(=O)/C(=C\Nc1ccc(F)cc1)C(=O)c1cc(F)c(Cl)cc1Cl` returned an Imax in the data set filed under Rattus norvegicus [1] of 87%. This molecule also came in with an IC50 in [2] of 130 nM.

With `CCOC(=O)/C(=C\Nc1ccc(C)cc1)C(=O)c1ccccc1Cl`, in the data set filed under Rattus norvegicus [1], the Imax amounted to 93%. The molecule also came in with an IC50 in data set [2] of 450 nM.

For the molecule `CC(C)NC(=O)/C(=C\Nc1ccc(Cl)cc1)C(=O)c1ccccc1Cl`, the outcome (in data set [5]; with Mus musculus [4]) was inactive. Also, the outcome in the data set on Mus musculus [6] and in the data set on Mus musculus [3] was Active. Also, the selectivity ratio in data set [7] was > 10. The Imax in the data set filed under Rattus norvegicus [1] was found to be 80%. In data set [2], the IC50 was found to be 40 nM. In addition, the Activity entry with Mus musculus [8] is listed as “Non-toxic”.

As for `CC(C)C(C)NC(=O)/C(=C\Nc1ccc(Cl)cc1)C(=O)c1ccccc1Cl` (stereo unspecified), in the data set on Mus musculus [4], the outcome was inactive. The Imax in the data set listed under Rattus norvegicus [1] is 94%. The same molecule returned an IC50 in data set [2] of 400 nM.

In the case of `O=C(NC1CC1)/C(=C\Nc1ccc(Cl)cc1)C(=O)c1ccccc1Cl`, the result in the data set with Mus musculus [3] was Active. For the same molecule, the result in the data set with Mus musculus [4] was inactive. In addition, the Imax in the data set listed under Rattus norvegicus [1] is 92%. In data set [2], this molecule yielded an IC50 of 30 nM.

Turning to `CNC(=O)/C(=C\Nc1ccc(Cl)cc1)C(=O)c1ccccc1Cl`, the outcome in the data set with Mus musculus [4] was inactive. The Imax in the data set listed under Rattus norvegicus [1] was found to be 74%. Further, the IC50 in [2] worked out at 160 nM.

In the data set filed under Rattus norvegicus [1], `CCOC(=O)/C(=C\Nc1ccccc1Cl)C(=O)c1ccccc1Cl` yielded an Imax of 100%. Besides, the IC50 in [2] worked out at 700 nM.

`CCOC(=O)/C(=C\Nc1cccc(Cl)c1)C(=O)c1ccccc1Cl`: the Imax in the data set filed under Rattus norvegicus [1] came to 100%. This molecule came in with an IC50 in data set [2] of 600 nM.

Regarding `O=C1CN=C(c2ccccc2Cl)c2cc([N+](=O)[O-])ccc2N1`, in the data set listed under Rattus norvegicus [9], the Activity result was “Dose-dependent effect”.

In the case of `CC(C)(C)NC(=O)/C(=C\Nc1ccc(Cl)cc1)C(=O)c1ccccc1Cl`, the outcome with Mus musculus [4] was inactive. This molecule also displayed an Imax in the data set filed under Rattus norvegicus [1] of 100%. Besides, the IC50 in data set [2] is 3000 nM.

For `O=C(NC1CCCC1)/C(=C\Nc1ccc(Cl)cc1)C(=O)c1ccccc1Cl`, in the data set with Mus musculus [4], the result was inactive. Also, in the data set filed under Rattus norvegicus [1], the Imax came out at 88%. The same molecule yielded an IC50 in data set [2] of 30 nM.

As to `O=C(NC1CCC1)/C(=C\Nc1ccc(Cl)cc1)C(=O)c1ccccc1Cl`, the outcome in the data set with Mus musculus [3] was Active. In addition, in the data set on Mus musculus [4], the outcome was inactive. The molecule further gave an Imax in the data set filed under Rattus norvegicus [1] of 88%. In addition, the IC50 in data set [2] worked out at 7 nM.

For `NC(=O)/C(=C\Nc1ccc(Cl)cc1)C(=O)c1ccccc1Cl`, in the data set on Mus musculus [4], the outcome was inactive. The same molecule returned an Imax in the data set filed under Rattus norvegicus [1] of 40%.

`C#Cc1ccc(N/C=C(\C(=O)NCCC)C(=O)c2ccccc2Cl)cc1`: the outcome in the data set listed under Rattus norvegicus [10] was Active. The EC50 in [11] worked out at 60 nM.

Turning to `CCC(CC)NC(=O)/C(=C\Nc1ccc(Cl)cc1)C(=O)c1ccccc1Cl`, the result in the data set on Mus musculus [4] was inactive. For the same molecule, the Imax in the data set listed under Rattus norvegicus [1] was 86%. Moreover, the IC50 in data set [2] came out at 80 nM.

For `CCOC(=O)/C(=C\Nc1ccc(Cl)cc1)C(=O)c1ccccc1Cl`, the result in the data set with Mus musculus [3] was Active. Further, the outcome with Mus musculus [12] and in the data set on Mus musculus [13] was inactive. This molecule had an Imax in the data set filed under Rattus norvegicus [1] of 95%. Moreover, in [2], the IC50 was 90 nM.

Molecule `CCOC(=O)/C(=C\Nc1ccc(C(C)C)cc1)C(=O)c1ccccc1Cl` showed an Imax in the data set listed under Rattus norvegicus [1] of 94%. This molecule also showed an IC50 in data set [2] of 360 nM.

As to `C#Cc1ccc(N/C=C(\C(=O)OCC)C(=O)c2ccccc2Cl)cc1`, the result in the data set filed under Rattus norvegicus [10] was Active. Also, in [11], the EC50 is 6 nM. In the data set listed under Rattus norvegicus [1], this molecule showed an Imax of 100%. The same molecule returned an IC50 in data set [2] of 8 nM.

Turning to `CCNC(=O)/C(=C\Nc1ccc(Cl)cc1)C(=O)c1ccccc1Cl`, the Activity result with Mus musculus [14] was “Non-toxic”. The result in the data set with Mus musculus [3] was Active. Also, the result in the data set on Mus musculus [12] and in the data set with Mus musculus [4] was inactive. The same molecule gave an Imax in the data set filed under Rattus norvegicus [1] of 82%. Also, the IC50 in [2] came to 50 nM.

Consider `CCCNC(=O)/C(=C\Nc1ccc(Cl)cc1)C(=O)c1ccccc1Cl`, for which the result in the data set on Mus musculus [3] was Active. Also, the outcome with Mus musculus [12] and in the data set with Mus musculus [4] was inactive. For the same molecule, the Imax in the data set listed under Rattus norvegicus [1] came out at 90%. In [2], this molecule yielded an IC50 of 45 nM.

Take `CCOC(=O)/C(=C\Nc1ccc(F)cc1)C(=O)c1cccc(Cl)c1`: in the data set listed under Rattus norvegicus [1], the Imax came to 90%. In data set [2], this molecule had an IC50 of 900 nM.

By IC50 is commonly meant the midpoint of a concentration-inhibition curve. The EC50 is the concentration at which the effect is half-maximal.
